Eleven compounds from ChEMBL document CHEMBL4725393, “Prodrug Strategies to Improve the Solubility of the HCV NS5A Inhibitor Pibrentasvir (ABT-530)” (J Med Chem, 2020) can be followed below.

Broadly, the AUC is the area under the concentration-time curve, a measure of exposure. By solubility (thermodynamic) is commonly meant the concentration in solution at equilibrium with solid. As a reminder, the Cmax is the highest concentration seen after dosing. Usually solubility stands for how much of the substance goes into solution per volume.

≈ marks a conversion by molar mass, not a printed value.

Series [1] can be described thus: AUC in CD1 mouse assessed as pibrentasvir1 level at 6 mg/kg, po measured up to 24 hrs. Also on record: route oral, dose 6 mg/kg, time <=24. The following applies: in vivo. In kind it is ADME, organism-based. Put shortly:
(§1)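 CD-1 mice with free access to food and water received an oral gavage of prodrug or PIB at 10 mL/kg in 0.2% HPMC. The dose was adjusted for prodrug MW to equal 6 mg/kg PIB. K2EDTA blood was drawn at 0.25, 0.5, 1, 3, 6, 9, 12 and 24 h. Plasma was spun at 3200 x g for 5 min at ~4°C and stored below -15°C. PIB and prodrug were measured; AUC in ng·h/mL, Cmax in ng/mL.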

The nature of series [2]: Equilibrium solubility of compound at pH 1 incubated for 24 to 48 hrs by HPLC analysis. As to conditions: buffer, time 24-48 hrs. In kind it is physicochemical. The method, boiled down:
(§2)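 For equilibrium solubility, excess solid was added to 3–4 mL of medium, in triplicate. Suspension pH was read after equilibration. Solids were removed by centrifugation at 4000 rpm at 25 °C, and the supernatant was passed through a 0.45 µm filter, discarding the first 2 mL. The filtrate was quantified by HPLC against standard curves.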

The nature of series [3]: Cmax in CD1 mouse assessed as pibrentasvir1 level at 6 mg/kg, po measured up to 24 hrs. In kind it is ADME, organism-based. More on the design: route oral, dose 6 mg/kg, time <=24. As to conditions: in vivo. The method, boiled down: as §1
Series [4] can be described thus: Stability of compound at pH 7.4 assessed as prodrug remaining level at 125 ug/ml incubated for 24 hrs by HPLC analysis. In kind it is physicochemical. As to conditions: buffer, pH 7.4, 24 h, at 125 µg/mL. The method, boiled down: (§3)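 A DMSO stock of about 1.25 mg/mL was diluted into 0.1 N HCl (pH 1) or 50 mM phosphate buffer (pH 7.4), giving final concentrations of ~125 µg/mL prodrug and 10% DMSO. The solution was filtered and held at 37 °C in the HPLC autosampler, with injections at several times over 24 h. Percent remaining was calculated from prodrug peak area relative to t0.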

Series [5] is described as follows: Equilibrium solubility of compound at pH 7.4 incubated for 24 to 48 hrs by HPLC analysis. It counts as physicochemical. The following applies: buffer, time 24-48 hrs. The method, boiled down:
as §2

A short description of series [6]: Solubility in FeSSIF at pH 5. In kind it is physicochemical. Put shortly: as §2
Series [7] can be described thus: Stability of compound at pH 1 assessed as prodrug remaining level at 125 ug/ml incubated for 24 hrs by HPLC analysis. As to conditions: buffer, pH 1, 24 h, at 125 µg/mL. In kind it is physicochemical. Put shortly: as §3
Series [8] is described as follows: AUC in beagle dog assessed as pibrentasvir1 level at 40 mg, po measured up to 24 hrs. The following applies: in vivo. In kind it is ADME, organism-based, Canis lupus familiaris. More on the design: route oral, dose 40 mg, time <=24. The method, boiled down:
(§4)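 The dose equalled 40 mg PIB after adjustment for prodrug MW. Food was returned at 12 h. K2EDTA plasma was sampled at 0.25–24 h. Cmax is in ng/mL and AUC in ng·h/mL.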

Series [9] is described as follows: Cmax in beagle dog assessed as pibrentasvir1 level at 40 mg, po measured up to 24 hrs. More on the design: route oral, dose 40 mg, time <=24. It counts as ADME, organism-based, Canis lupus familiaris. As to conditions: in vivo. Put shortly:
as §4

For `COC(=O)N[C@H](C(=O)N1CCC[C@H]1c1nc2cc(F)c([C@H]3CC[C@H](c4cc5c(cc4F)nc([C@@H]4CCCN4C(=O)[C@@H](NC(=O)OC)[C@@H](C)OC)n5COC(=O)CCCOP(=O)(O)O)N3c3cc(F)c(N4CCC(c5ccc(F)cc5)CC4)c(F)c3)cc2[nH]1)[C@@H](C)OC`, the exposure (AUC) in series [1] stood at 12600 ng·h/mL. Moreover, the values for the solubility (thermodynamic) in series [2] and in series [5] were 609 µg/mL (≈ 465 µM) and 874 µg/mL (≈ 668 µM), respectively. Also, the Cmax in series [3] turned out to be 784 ng/mL. The Stabilty in series [4] is on record as 80%; in series [7], 76%. In addition, the solubility in series [6] was greater than 1000 µg/mL.
In the case of `COC(=O)N[C@H](C(=O)N1CCC[C@H]1c1nc2cc(F)c([C@H]3CC[C@H](c4cc5nc([C@@H]6CCCN6C(=O)[C@@H](NC(=O)OC)[C@@H](C)OC)n(COC(=O)Cc6ccccc6OP(=O)(O)O)c5cc4F)N3c3cc(F)c(N4CCC(c5ccc(F)cc5)CC4)c(F)c3)cc2[nH]1)[C@@H](C)OC`, the AUC in [1] is 9560 ng·h/mL; in [8], 2940 ng·h/mL. Further, the thermodynamic solubility was 2 µg/mL (≈ 1.47 µM) in series [2] and less than 0.2 µg/mL in series [5]. The Cmax in series [3] came out at 584 ng/mL; in [9] it was 288 ng/mL. Moreover, the values for the Stabilty in series [4] and in series [7] were 28% and 15%, respectively. In addition, the solubility in series [6] is greater than 1000 µg/mL.
Consider `COC(=O)N[C@H](C(=O)N1CCC[C@H]1c1nc2cc(F)c([C@H]3CC[C@H](c4cc5c(cc4F)nc([C@@H]4CCCN4C(=O)[C@@H](NC(=O)OC)[C@@H](C)OC)n5COC(=O)c4cccc(OP(=O)(O)O)c4)N3c3cc(F)c(N4CCC(c5ccc(F)cc5)CC4)c(F)c3)cc2[nH]1)[C@@H](C)OC`, for which the AUC in series [1] amounted to 819 ng·h/mL. In addition, the solubility (thermodynamic) in [2] and in series [5] was greater than 1000 µg/mL each time. The maximum concentration (Cmax) in [3] was found to be 46 ng/mL. For the same compound, the Stabilty in series [4] is reported as 100%; in series [7], 91%.
As to `COC(=O)N[C@H](C(=O)N1CCC[C@H]1c1nc2cc(F)c([C@H]3CC[C@H](c4cc5nc([C@@H]6CCCN6C(=O)[C@@H](NC(=O)OC)[C@@H](C)OC)n(COC(=O)N(C)c6ncccc6COP(=O)(O)O)c5cc4F)N3c3cc(F)c(N4CCC(c5ccc(F)cc5)CC4)c(F)c3)cc2[nH]1)[C@@H](C)OC`, the results for the AUC in series [1] and in [8] were 6490 ng·h/mL and 3020 ng·h/mL, respectively. Moreover, the thermodynamic solubility in [2] and in series [5] was greater than 1000 µg/mL each time. For the same compound, the Cmax in [3] stood at 380 ng/mL; in series [9] it was 297 ng/mL. Besides, the Stabilty in series [4] and in series [7] was 92% each time. This compound came in with a solubility in [6] greater than 1000 µg/mL.
Turning to `COC(=O)N[C@H](C(=O)N1CCC[C@H]1c1nc2cc(F)c([C@H]3CC[C@H](c4cc5nc([C@@H]6CCCN6C(=O)[C@@H](NC(=O)OC)[C@@H](C)OC)n(COC(=O)CCCOP(=O)(O)O)c5cc4F)N3c3cc(F)c(N4CCC(c5ccc(F)cc5)CC4)c(F)c3)cc2[nH]1)[C@@H](C)OC`, the area under the curve (AUC) in series [1] turned out to be 5570 ng·h/mL; in series [8], 4510 ng·h/mL. Besides, the solubility (thermodynamic) in series [2] turned out to be 146 µg/mL (≈ 112 µM); in [5], 49 µg/mL (≈ 37.4 µM). For the same compound, the figures for the Cmax in series [3] and in [9] were 336 ng/mL and 462 ng/mL, respectively. Besides, the Stabilty in series [4] came out at 76%; in series [7] it was 82%. The solubility in series [6] was greater than 1000 µg/mL.
Consider `COC(=O)N[C@H](C(=O)N1CCC[C@H]1c1nc2cc(F)c([C@H]3CC[C@H](c4cc5nc([C@@H]6CCCN6C(=O)[C@@H](NC(=O)OC)[C@@H](C)OC)n(COC(=O)c6cccc(OP(=O)(O)O)c6)c5cc4F)N3c3cc(F)c(N4CCC(c5ccc(F)cc5)CC4)c(F)c3)cc2[nH]1)[C@@H](C)OC`, for which the AUC in series [1] worked out at 1510 ng·h/mL. For the same compound, the values for the thermodynamic solubility in series [2] and in series [5] were 397 µg/mL (≈ 296 µM) and 827 µg/mL (≈ 616 µM), respectively. In addition, the Cmax in [3] came out at 96 ng/mL. Further, the Stabilty is 100% in series [4] and 96% in [7]. Besides, the solubility in [6] is greater than 1000 µg/mL.
With `COC(=O)N[C@H](C(=O)N1CCC[C@H]1c1nc2cc(F)c([C@H]3CC[C@H](c4cc5nc([C@@H]6CCCN6C(=O)[C@@H](NC(=O)OC)[C@@H](C)OC)n(COC(=O)c6ccccc6COP(=O)(O)O)c5cc4F)N3c3cc(F)c(N4CCC(c5ccc(F)cc5)CC4)c(F)c3)cc2[nH]1)[C@@H](C)OC`, the AUC came to 10700 ng·h/mL in [1] and 1150 ng·h/mL in series [8]. The thermodynamic solubility in series [2] is 99 µg/mL (≈ 72.9 µM); in series [5], less than 0.2 µg/mL. The highest concentration (Cmax) in [3] is 622 ng/mL; in [9], 115 ng/mL. Besides, the Stabilty was determined as 89% in [4] and 99% in series [7]. In series [6], this compound displayed a solubility greater than 1000 µg/mL.
`COC(=O)N[C@H](C(=O)N1CCC[C@H]1c1nc2cc(F)c([C@H]3CC[C@H](c4cc5c(cc4F)nc([C@@H]4CCCN4C(=O)[C@@H](NC(=O)OC)[C@@H](C)OC)n5COC(=O)c4ccccc4COP(=O)(O)O)N3c3cc(F)c(N4CCC(c5ccc(F)cc5)CC4)c(F)c3)cc2[nH]1)[C@@H](C)OC`: the exposure (AUC) in series [1] was found to be 2420 ng·h/mL. For the same compound, the thermodynamic solubility in series [2] was 543 µg/mL (≈ 400 µM); in [5] it was 92 µg/mL (≈ 67.8 µM). The Cmax in series [3] came to 132 ng/mL. Also, the Stabilty in series [4] was determined as 84%; in series [7], 98%. In addition, the solubility in [6] is greater than 1000 µg/mL.
`COC(=O)N[C@H](C(=O)N1CCC[C@H]1c1nc2cc(F)c([C@H]3CC[C@H](c4cc5c(cc4F)nc([C@@H]4CCCN4C(=O)[C@@H](NC(=O)OC)[C@@H](C)OC)n5COC(=O)[C@@H](N)C(C)C)N3c3cc(F)c(N4CCC(c5ccc(F)cc5)CC4)c(F)c3)cc2[nH]1)[C@@H](C)OC`: the thermodynamic solubility in series [2] was greater than 1000 µg/mL; in [5], less than 0.2 µg/mL.
Consider `COC(=O)N[C@H](C(=O)N1CCC[C@H]1c1nc2cc(F)c([C@H]3CC[C@H](c4cc5c(cc4F)nc([C@@H]4CCCN4C(=O)[C@@H](NC(=O)OC)[C@@H](C)OC)n5COC(=O)N(C)c4ncccc4COP(=O)(O)O)N3c3cc(F)c(N4CCC(c5ccc(F)cc5)CC4)c(F)c3)cc2[nH]1)[C@@H](C)OC`, for which the AUC in [1] is 9750 ng·h/mL. The thermodynamic solubility in [2] and in series [5] was greater than 1000 µg/mL in each case. For the same compound, the peak concentration (Cmax) in series [3] is 567 ng/mL. In addition, the values for the Stabilty in series [4] and in series [7] were 90% and 92%, respectively. Moreover, the solubility in series [6] was greater than 1000 µg/mL.
Take `COC(=O)N[C@H](C(=O)N1CCC[C@H]1c1nc2cc(F)c([C@H]3CC[C@H](c4cc5nc([C@@H]6CCCN6C(=O)[C@@H](NC(=O)OC)[C@@H](C)OC)n(COC(=O)[C@@H](NC(=O)OCOP(=O)(O)O)C(C)C)c5cc4F)N3c3cc(F)c(N4CCC(c5ccc(F)cc5)CC4)c(F)c3)cc2[nH]1)[C@@H](C)OC`: the AUC in series [1] was determined as 8840 ng·h/mL; in series [8] it was 122 ng·h/mL. Moreover, the results for the thermodynamic solubility in series [2] and in [5] were 114 µg/mL (≈ 81.6 µM) and less than 0.1 µg/mL, respectively. For the same compound, the results for the maximum concentration (Cmax) in series [3] and in series [9] were 498 ng/mL and 16 ng/mL, respectively. Moreover, the Stabilty in series [4] is listed as 38%; in [7], 95%. Moreover, the solubility in series [6] was greater than 1000 µg/mL.
